Variants at the floor of the assay were thinned out.
B1: tRNA (parent)
chain: CUCUCGGUAGCCAAGUUGGUUUAAGGCGCAAGACUUUAAUUUAUCACUACGAAAUCUUGAGAUCGGGCGUUCGACUCGCCCCCGGGAGAUUUUUUCCUCGAGCAA

Variants of: B1
Experiment: nonsense suppression (GFP-seq) (ratio to wild type); higher = more function; SUP4oc tRNA, yeast GFP reporter sort-seq
How it was run: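 Sorted GFP/RFP bins of yeast were each Illumina-sequenced with a phred ≥30 cutoff; the cells held a genome-integrated ochre-suppressor tRNA variant from a library with ~3% random mutations, a galactose-driven GFP ochre reporter, and RFP. Culture was in raffinose/galactose medium containing 80 mg/L adenine. Nonsense suppression, termed GFPSEQ, is the median GFP/RFP of the bins weighted by each variant's estimated cell share per bin, relative to the unmutated parent tRNA, for variants reaching ≥100 reads and ≥30 cells.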

U8A A30G A33G and U8A G10A G65A G85U cannot be ordered by nonsense suppression: no more than 0.026 for the first, no more than 0.026 for the second.

G7U A9U A31U and G7U U21G A23U C79G cannot be ordered by nonsense suppression: no more than 0.026 for the first, no more than 0.026 for the second.

Going from A9C G85U to U8C C12A C68A C72U, the nonsense suppression falls from 0.04 to no more than 0.026.

Going from G7U U8C to A9G A30G G61A, the nonsense suppression rises from no more than 0.026 to 0.291.

First: A9G G73U
Second: A9G G73A
The nonsense suppression of the first is lower: 0.053 for the first, 0.12 for the second.

Going from G7U A9C U16C U57C to A9U A31G, the nonsense suppression rises from no more than 0.026 to 0.193.

G6A U55G and G6A U55A cannot be ordered by nonsense suppression: no more than 0.026 for the first, no more than 0.026 for the second.

Going from G6A U55C to U8A G25C U70A, the nonsense suppression falls from 0.262 to no more than 0.026.

First: A9C C68U
Second: U8A U57C
The nonsense suppression of the first is higher: 0.765 for the first, no more than 0.026 for the second.

Compared with G6U C83G, U8C G85U is lower in nonsense suppression: 0.923 for the first, 0.0537 for the second.

Going from G6A G28C to G6A A23G G25C U63C C80G, the nonsense suppression falls from 0.0666 to no more than 0.026.

Going from A9G A74C to U8A U55G C81G, the nonsense suppression falls from 0.0286 to no more than 0.026.

A9C C34U U58G G78C and G7U U58G C80G cannot be ordered by nonsense suppression: no more than 0.026 for the first, no more than 0.026 for the second.

First: A9C U63C
Second: A9C U63G
The nonsense suppression of the first is higher: 0.202 for the first, 0.0362 for the second.

A9C U35A and A9G A14C A54G cannot be ordered by nonsense suppression: no more than 0.026 for the first, no more than 0.026 for the second.

G6U U63C and G7A G26U C29A cannot be ordered by nonsense suppression: no more than 0.026 for the first, no more than 0.026 for the second.

G7U G28U U71G C72A G86U and G6C U35G cannot be ordered by nonsense suppression: no more than 0.026 for the first, no more than 0.026 for the second.

G7U U55C C68U A89C and U8A A14U U20A A74C cannot be ordered by nonsense suppression: no more than 0.026 for the first, no more than 0.026 for the second.

Compared with A9G C81U, A9G G61A G85A is higher in nonsense suppression: 0.028 for the first, 0.303 for the second.

Going from A9C A13G to A9C A13C, the nonsense suppression rises from 0.0462 to 1.15.

First: G6U U17G C83A
Second: A9G C11U G61C
The nonsense suppression of the first is higher: 1.15 for the first, no more than 0.026 for the second.

Going from G6U G7C A33U to A9U A24G, the nonsense suppression rises from no more than 0.026 to 0.0422.

Going from G7A G28U C34A to A9G, the nonsense suppression rises from no more than 0.026 to 0.45.

Going from A9U to A9C, the nonsense suppression rises from 0.802 to 1.05.

First: A9G U16G
Second: A9G U16A
The nonsense suppression of the first is lower: 0.551 for the first, 0.845 for the second.

A9G U16C G18U and U8C A14C C34U cannot be ordered by nonsense suppression: no more than 0.026 for the first, no more than 0.026 for the second.

A9G U63C A74U C75U C79U and G7A U70A A89C cannot be ordered by nonsense suppression: no more than 0.026 for the first, no more than 0.026 for the second.

First: G7C U22C G26A
Second: G7C U21G
The nonsense suppression of the first is lower: no more than 0.026 for the first, 0.0521 for the second.

Going from G6U C82A A87U to A9G U20G C75G, the nonsense suppression rises from no more than 0.026 to 0.831.

Compared with U8C G18U U22A U35G U71A C80G, A9G U55C is higher in nonsense suppression: no more than 0.026 for the first, 0.245 for the second.

G7A A9C A54G and G7A U35G G59A cannot be ordered by nonsense suppression: no more than 0.026 for the first, no more than 0.026 for the second.

U8G C56U and A9G U21C A60U cannot be ordered by nonsense suppression: no more than 0.026 for the first, no more than 0.026 for the second.

First: A9U A33G
Second: G7C C11G C79A
The nonsense suppression of the first is higher: 0.0334 for the first, no more than 0.026 for the second.

A9C A31G C68G G86A and A9C C75A G88A cannot be ordered by nonsense suppression: no more than 0.026 for the first, no more than 0.026 for the second.

G7C U76C and G7A U55A cannot be ordered by nonsense suppression: no more than 0.026 for the first, no more than 0.026 for the second.

Compared with G7U C11U C56G, A9G G61A A87G is higher in nonsense suppression: no more than 0.026 for the first, 0.188 for the second.

G6U C11U A13U and U8G U17G G69U C80G cannot be ordered by nonsense suppression: no more than 0.026 for the first, no more than 0.026 for the second.

A9G U22A U35G and G6A G25C A33G cannot be ordered by nonsense suppression: no more than 0.026 for the first, no more than 0.026 for the second.

First: G7U A87U
Second: G6A G78A
The nonsense suppression of the first is lower: no more than 0.026 for the first, 0.037 for the second.

U8C A24U U71C and U8G A13C G28C C64U U70A C72U G84U cannot be ordered by nonsense suppression: no more than 0.026 for the first, no more than 0.026 for the second.

A9G U76G C80G and U8C A9U A54U cannot be ordered by nonsense suppression: no more than 0.026 for the first, no more than 0.026 for the second.

Compared with A9G A30U U58A, U8C U63A is lower in nonsense suppression: 0.23 for the first, 0.0619 for the second.

Compared with G6U U17C G28U U55C G69U G88U, G7U A54C is higher in nonsense suppression: no more than 0.026 for the first, 0.0394 for the second.

A9G C12A and A9C G69A cannot be ordered by nonsense suppression: no more than 0.026 for the first, no more than 0.026 for the second.

Compared with A9C U20G G61U C68U, A9C A23G is higher in nonsense suppression: no more than 0.026 for the first, 0.0661 for the second.

U8G A60G and G7U C56U cannot be ordered by nonsense suppression: no more than 0.026 for the first, no more than 0.026 for the second.

Compared with G6U A9U, G7A C34U is lower in nonsense suppression: 0.0343 for the first, no more than 0.026 for the second.

First: A9G G84A
Second: A9G G84U
The nonsense suppression of the first is higher: 0.0699 for the first, 0.0539 for the second.

First: G7A G18U
Second: G7C A9U
The nonsense suppression of the first is lower: no more than 0.026 for the first, 0.0428 for the second.

Going from A9G C11U to G6U U63G U71C G85U A89C, the nonsense suppression falls from 0.0313 to no more than 0.026.

A9C U58G G61U and G7C U35G cannot be ordered by nonsense suppression: no more than 0.026 for the first, no more than 0.026 for the second.

A9C A13G U55A G73U and A9U A24C G66C C83U G85A cannot be ordered by nonsense suppression: no more than 0.026 for the first, no more than 0.026 for the second.

Compared with G7A U20C C82A G86A G88A A89C, G6A C81U is higher in nonsense suppression: no more than 0.026 for the first, 0.0651 for the second.

U8A C27G A54G C79U and U8A A23G C80G G84C cannot be ordered by nonsense suppression: no more than 0.026 for the first, no more than 0.026 for the second.

Compared with U8C A54G G59C A62G G84A, U8A A9G is higher in nonsense suppression: no more than 0.026 for the first, 0.0277 for the second.

First: A9G C82U
Second: U8G A9U C11A G26U
The nonsense suppression of the first is higher: 0.531 for the first, no more than 0.026 for the second.

Compared with G6C U57C G65A G67A A74C G78C, U8A A14G is higher in nonsense suppression: no more than 0.026 for the first, 0.18 for the second.

G6A U63G C81U and U8G G15C cannot be ordered by nonsense suppression: no more than 0.026 for the first, no more than 0.026 for the second.

Compared with G6C U16A C56G U57C U58C U71C, A9U A13U A24G is higher in nonsense suppression: no more than 0.026 for the first, 0.212 for the second.

Compared with G7A U20G C34U A62C, A9G C68U is higher in nonsense suppression: no more than 0.026 for the first, 0.153 for the second.

First: G7C G19C G66U G69C
Second: U8C U21G
The nonsense suppression of the first is lower: no more than 0.026 for the first, 0.0903 for the second.

U8C U21A and U8A G61A C72G C81G cannot be ordered by nonsense suppression: no more than 0.026 for the first, no more than 0.026 for the second.

Going from A9G U17A to A9G U17C, the nonsense suppression falls from 0.92 to 0.113.

G7A A54C G67U and A9G G10U C80U A87C cannot be ordered by nonsense suppression: no more than 0.026 for the first, no more than 0.026 for the second.

A9C C12U A23C A87U and A9G C72G U76G G88U cannot be ordered by nonsense suppression: no more than 0.026 for the first, no more than 0.026 for the second.

U8A G25C and U8A G25A cannot be ordered by nonsense suppression: no more than 0.026 for the first, no more than 0.026 for the second.

Going from G7U A30G to A9C A60C, the nonsense suppression rises from no more than 0.026 to 0.0924.

Going from A9C A60U to A9G G61C, the nonsense suppression rises from 0.575 to 1.06.

Compared with A9G G61U, A9G G15C is lower in nonsense suppression: 1.1 for the first, 0.173 for the second.

Compared with A9G G15U, A9U A74U is higher in nonsense suppression: 0.0374 for the first, 0.106 for the second.

Compared with A9U A74G, A9G A24G is lower in nonsense suppression: 0.0977 for the first, 0.0517 for the second.

G7U A13G U17A and G7A A24U C75U G78C cannot be ordered by nonsense suppression: no more than 0.026 for the first, no more than 0.026 for the second.

Going from G6C A9U G65U G85C to U8C U70G A74C G84C, the nonsense suppression rises from no more than 0.026 to 0.0541.

U8C G65A C72U and G7C A14C G61U A74U A87G cannot be ordered by nonsense suppression: no more than 0.026 for the first, no more than 0.026 for the second.

G6U U16C U17C G19U and A9G A60C cannot be ordered by nonsense suppression: no more than 0.026 for the first, no more than 0.026 for the second.

Going from A9G A60G to G7A A24C, the nonsense suppression falls from 0.222 to 0.123.

Going from A9G A33C G66U to A9G A13G, the nonsense suppression rises from no more than 0.026 to 0.205.

Going from A9G A13C to U8C C81G, the nonsense suppression falls from 0.183 to no more than 0.026.

Compared with A9U C64U, G6U U16G G59A G78A is lower in nonsense suppression: 0.0349 for the first, no more than 0.026 for the second.

G6C C77G and U8G G73C cannot be ordered by nonsense suppression: no more than 0.026 for the first, no more than 0.026 for the second.

U8A U57C G85U and U8A G19C A60G cannot be ordered by nonsense suppression: no more than 0.026 for the first, no more than 0.026 for the second.

First: A9G G10U
Second: A9G G10A
The nonsense suppression of the first is higher: 0.0476 for the first, 0.0344 for the second.

Going from A9U A54G to A9U A54U, the nonsense suppression rises from 0.0306 to 0.222.

A9U A54C showed a nonsense suppression of 0.0503.

Source: the RNAGym collection of RNA variant scans (doi:10.1101/gad.245936.114)
